Data from ChEMBL document CHEMBL4732114, “Design and structural optimization of novel 2H-benzo[h]chromene derivatives that target AcrB and reverse bacterial multidrug resistance” (Eur J Med Chem, 2021).
≈ marks a conversion by molar mass, not a printed value. Calls of active or inactive are those of the source. The calls are words filed in the database; no cut-off is given here.

Experiments:
[1] = molecular target: T1, Multidrug efflux pump subunit AcrB (Escherichia coli (strain K12)) (UniProt P31224); experiment: Inhibition of AcrB in multidrug-resistant Escherichia coli BW25113 assessed as potentiation of levofloxacin-induced antibacterial activity by measuring levofloxacin MIC at 8 ug/ml by checkerboard titration method (reference value: 0.06 ug/ml); settings: dose 8.0 µg/ml
T1 sequence (whole entry): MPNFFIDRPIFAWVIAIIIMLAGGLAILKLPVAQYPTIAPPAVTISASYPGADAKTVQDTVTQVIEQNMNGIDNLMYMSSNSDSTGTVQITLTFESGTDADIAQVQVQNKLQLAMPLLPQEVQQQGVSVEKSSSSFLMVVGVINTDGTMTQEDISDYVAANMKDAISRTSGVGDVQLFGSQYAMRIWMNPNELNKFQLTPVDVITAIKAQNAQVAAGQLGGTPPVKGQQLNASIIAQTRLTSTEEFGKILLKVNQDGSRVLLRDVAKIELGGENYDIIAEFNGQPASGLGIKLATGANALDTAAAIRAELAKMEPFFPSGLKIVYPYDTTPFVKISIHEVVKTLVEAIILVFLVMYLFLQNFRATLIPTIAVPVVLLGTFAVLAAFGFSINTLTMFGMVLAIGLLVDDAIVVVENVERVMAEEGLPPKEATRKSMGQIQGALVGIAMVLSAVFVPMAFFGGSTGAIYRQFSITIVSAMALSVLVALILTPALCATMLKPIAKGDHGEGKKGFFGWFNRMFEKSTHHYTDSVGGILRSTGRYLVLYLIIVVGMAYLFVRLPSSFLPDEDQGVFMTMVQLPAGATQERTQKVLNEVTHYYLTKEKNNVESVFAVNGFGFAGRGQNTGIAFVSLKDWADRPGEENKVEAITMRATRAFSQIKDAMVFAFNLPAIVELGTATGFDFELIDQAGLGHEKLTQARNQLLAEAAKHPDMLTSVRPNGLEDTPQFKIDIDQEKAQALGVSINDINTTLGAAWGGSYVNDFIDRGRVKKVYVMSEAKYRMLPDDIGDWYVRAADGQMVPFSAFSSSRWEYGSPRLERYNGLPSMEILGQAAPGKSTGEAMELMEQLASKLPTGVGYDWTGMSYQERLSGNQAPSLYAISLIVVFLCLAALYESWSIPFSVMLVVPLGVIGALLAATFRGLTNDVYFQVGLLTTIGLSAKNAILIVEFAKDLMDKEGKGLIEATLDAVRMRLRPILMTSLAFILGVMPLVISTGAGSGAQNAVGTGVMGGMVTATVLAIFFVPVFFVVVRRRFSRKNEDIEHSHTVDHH

[2] = molecular target: T1, Multidrug efflux pump subunit AcrB (Escherichia coli (strain K12)); settings: Escherichia coli BW25113; dose 32.0 µg/ml
[3] = molecular target: T1, Multidrug efflux pump subunit AcrB (Escherichia coli (strain K12)); settings: Escherichia coli BW25113; dose 128.0 µg/ml
[4] = molecular target: T1, Multidrug efflux pump subunit AcrB (Escherichia coli (strain K12)); experiment: Inhibition of AcrB in multidrug-resistant Escherichia coli BW25113 assessed as potentiation of tetraphenylphosphonium-induced antibacterial activity by measuring tetraphenylphosphonium MIC at 32 ug/ml by checkerboard titration method (reference value: 1024 ug/ml); settings: dose 32.0 µg/ml
[5] = molecular target: T1, Multidrug efflux pump subunit AcrB (Escherichia coli (strain K12)); settings: Escherichia coli BW25113; dose 8.0 µg/ml
[6] = molecular target: T1, Multidrug efflux pump subunit AcrB (Escherichia coli (strain K12)); settings: Escherichia coli BW25113; dose 64.0 µg/ml
[7] = system: Cell membrane; experiment: Induction of inner membrane permeabilization in wild type Escherichia coli BW25113 assessed as perturbation of proton motive force at 128 ug/ml measured after 10 mins in presence of CCCP and glucose by Di0C2(3) probe based fluorescence assay; settings: escherichia coli bw25113, 10 min, dose 128 µg/ml
Procedure, shortened: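 Cell suspensions were left untreated or exposed to 8-128 µg/mL compound for 10 min. DiOC₂(3) was then added and fluorescence followed to a plateau. Cells were re-energized with 0.5% glucose, and the rise in fluorescence was read as membrane-potential build-up. CCCP was added last to dissipate the potential.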

[8] = molecular target: T1, Multidrug efflux pump subunit AcrB (Escherichia coli (strain K12)); experiment: Inhibition of AcrB in multidrug-resistant Escherichia coli BW25113 assessed as potentiation of chloramphenicol-induced antibacterial activity by measuring chloramphenicol MIC at 128 ug/ml by checkerboard titration method (reference value: 8 ug/ml); settings: dose 128.0 µg/ml
[9] = molecular target: T1, Multidrug efflux pump subunit AcrB (Escherichia coli (strain K12)); experiment: Inhibition of AcrB in multidrug-resistant Escherichia coli BW25113 assessed as potentiation of chloramphenicol-induced antibacterial activity by measuring chloramphenicol MIC at 32 ug/ml by checkerboard titration method (reference value: 8 ug/ml); settings: dose 32.0 µg/ml
[10] = molecular target: T1, Multidrug efflux pump subunit AcrB (Escherichia coli (strain K12)); experiment: Inhibition of AcrB in multidrug-resistant Escherichia coli BW25113 assessed as potentiation of erythromycin-induced antibacterial activity by measuring erythromycin MIC at 32 ug/ml by checkerboard titration method (reference value: 64 ug/ml); settings: dose 32.0 µg/ml
[11] = Toxicity in multidrug-resistant Escherichia coli BW25113 harboring AcrB deletion mutant assessed as growth inhibition by two-fold broth dilution method
[12] = molecular target: T1, Multidrug efflux pump subunit AcrB (Escherichia coli (strain K12)); experiment: Inhibition of AcrB in multidrug-resistant Escherichia coli BW25113 assessed as potentiation of erythromycin-induced antibacterial activity by measuring erythromycin MIC at 128 ug/ml by checkerboard titration method (reference value: 64 ug/ml); settings: dose 128.0 µg/ml
[13] = molecular target: T1, Multidrug efflux pump subunit AcrB (Escherichia coli (strain K12)); experiment: Inhibition of AcrB in multidrug-resistant Escherichia coli BW25113 assessed as potentiation of chloramphenicol-induced antibacterial activity by measuring chloramphenicol MIC at 16 ug/ml by checkerboard titration method (reference value: 8 ug/ml); settings: dose 16.0 µg/ml
[14] = molecular target: T1, Multidrug efflux pump subunit AcrB (Escherichia coli (strain K12)); experiment: Inhibition of AcrB in multidrug-resistant Escherichia coli BW25113 assessed as potentiation of tetraphenylphosphonium-induced antibacterial activity by measuring tetraphenylphosphonium MIC at 8 ug/ml by checkerboard titration method (reference value: 1024 ug/ml); settings: dose 8.0 µg/ml
[15] = molecular target: T1, Multidrug efflux pump subunit AcrB (Escherichia coli (strain K12)); experiment: Inhibition of AcrB in multidrug-resistant Escherichia coli BW25113 assessed as potentiation of tetraphenylphosphonium-induced antibacterial activity by measuring tetraphenylphosphonium MIC at 64 ug/ml by checkerboard titration method (reference value: 1024 ug/ml); settings: dose 64.0 µg/ml
[16] = Toxicity in multidrug-resistant Escherichia coli BW25113 assessed as growth inhibition by two-fold broth dilution method
[17] = molecular target: T1, Multidrug efflux pump subunit AcrB (Escherichia coli (strain K12)); experiment: Inhibition of AcrB in Escherichia coli BW25113 assessed as reduction in glucose-induced nile red efflux at 100 uM preincubated for 15 mins followed by nile red addition and incubated for 3 hrs in shaker in presence of CCCP by fluorimetric analysis; settings: time 3.25 hrs
Procedure, shortened: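 Wild-type and AcrB-deleted cells were preloaded with Nile Red, with or without compound. Fluorescence was recorded, and efflux was triggered at 100 s with 0.2% glucose. Traces were compared with the deletion-strain level. Triplicate experiments used different cell batches.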

COc1cccc(COc2cccc3c4c(c(-c5nnco5)cc23)CCC(C)(C)O4)c1
MIC [1]: 0.06 µg/mL | MIC [2]: 16 µg/mL (≈ 38.4 µM) | MIC [3]: 16 µg/mL (≈ 38.4 µM) | MIC [4]: 1020 µg/mL | MIC [5]: 16 µg/mL (≈ 38.4 µM) | MIC [6]: 16 µg/mL (≈ 38.4 µM) | Activity [7]: Not Active | MIC [8]: 8 µg/mL | MIC [9]: 8 µg/mL | MIC [10]: 64 µg/mL | MIC [11]: > 128 µg/mL | MIC [12]: 32 µg/mL | MIC [13]: 8 µg/mL | MIC [14]: 1020 µg/mL | MIC [15]: 512 µg/mL | MIC [16]: > 512 µg/mL

C=CC(=O)Nc1ccc(COc2cccc3c4c(c(Cn5cnnn5)cc23)CCC(C)(C)O4)cc1
MIC [1]: 0.06 µg/mL | MIC [2]: 16 µg/mL (≈ 34.1 µM) | MIC [3]: 16 µg/mL (≈ 34.1 µM) | MIC [4]: 1020 µg/mL | MIC [5]: 16 µg/mL (≈ 34.1 µM) | MIC [6]: 16 µg/mL (≈ 34.1 µM) | Activity [7]: Not Active | MIC [8]: 4 µg/mL | MIC [9]: 4 µg/mL | MIC [10]: 32 µg/mL | MIC [11]: > 128 µg/mL | MIC [12]: 32 µg/mL | MIC [13]: 8 µg/mL | MIC [14]: 1020 µg/mL | MIC [15]: 1020 µg/mL | MIC [16]: > 512 µg/mL

COc1cccc(COc2cccc3c4c(c(C(=O)N5CCOCC5)cc23)CCC(C)(C)O4)c1
MIC [1]: 0.06 µg/mL | MIC [2]: 16 µg/mL (≈ 34.7 µM) | MIC [3]: 16 µg/mL (≈ 34.7 µM) | MIC [4]: 512 µg/mL | MIC [5]: 16 µg/mL (≈ 34.7 µM) | MIC [6]: 16 µg/mL (≈ 34.7 µM) | MIC [8]: 2 µg/mL | MIC [9]: 4 µg/mL | MIC [10]: 32 µg/mL | MIC [11]: > 128 µg/mL | MIC [12]: 16 µg/mL | MIC [13]: 4 µg/mL | MIC [14]: 512 µg/mL | MIC [15]: 256 µg/mL | MIC [16]: > 512 µg/mL

CC(C)NCCOc1ccc2c(c1)OC(C)(C)CC2=O
MIC [1]: 0.03 µg/mL | MIC [2]: 16 µg/mL (≈ 57.7 µM) | MIC [3]: 16 µg/mL (≈ 57.7 µM) | MIC [4]: 1020 µg/mL | MIC [5]: 16 µg/mL (≈ 57.7 µM) | MIC [6]: 16 µg/mL (≈ 57.7 µM) | MIC [8]: 8 µg/mL | MIC [9]: 8 µg/mL | MIC [10]: 64 µg/mL | MIC [11]: > 128 µg/mL | inhibition [17]: Active | MIC [12]: 64 µg/mL | MIC [13]: 8 µg/mL | MIC [14]: 1020 µg/mL | MIC [15]: 1020 µg/mL | MIC [16]: > 512 µg/mL

CC1CN(C(=O)c2cc3c(OCc4c(Cl)cccc4Cl)cccc3c3c2CCC(C)(C)O3)CC(C)O1 (stereo not drawn)
MIC [1]: 0.03 µg/mL | MIC [2]: 16 µg/mL (≈ 30.3 µM) | MIC [3]: 16 µg/mL (≈ 30.3 µM) | MIC [4]: 1020 µg/mL | MIC [5]: 16 µg/mL (≈ 30.3 µM) | MIC [6]: 16 µg/mL (≈ 30.3 µM) | MIC [8]: 8 µg/mL | MIC [9]: 8 µg/mL | MIC [10]: 64 µg/mL | inhibition [17]: Active | MIC [12]: 64 µg/mL | MIC [13]: 8 µg/mL | MIC [14]: 1020 µg/mL | MIC [15]: 1020 µg/mL

Cc1ccccc1COc1cccc2c3c(c(-c4nnco4)cc12)CCC(C)(C)O3
MIC [1]: 0.06 µg/mL | MIC [2]: 16 µg/mL (≈ 40 µM) | MIC [3]: 16 µg/mL (≈ 40 µM) | MIC [4]: 512 µg/mL | MIC [5]: 16 µg/mL (≈ 40 µM) | MIC [6]: 16 µg/mL (≈ 40 µM) | MIC [8]: 8 µg/mL | MIC [9]: 8 µg/mL | MIC [10]: 32 µg/mL | MIC [11]: > 128 µg/mL | inhibition [17]: Active | MIC [12]: 16 µg/mL | MIC [13]: 8 µg/mL | MIC [14]: 512 µg/mL | MIC [15]: 512 µg/mL | MIC [16]: > 512 µg/mL
